The list is not random: actives were taken first. Their share in the collection is about 3.3%.
ABCB6 inh MLPCN – ABCB6 transporter inhibitors, primary screen, K562-ABCB6 cells, flow cytometry, MLPCN library; ATP-binding cassette sub-family B member 6 (Homo sapiens), Q9NP58; K562-ABCB6 porphyrin accumulation, 1 h; active compounds read low; fluorescence ratio to DMSO, % at 10 µM; 360,000 tested, 0.19% active;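 active = fluorescence ratio to DMSO below 75%, the collection mean minus 3 SD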;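 note: signal is porphyrin accumulated inside mitochondria; 100% equals median channel fluorescence of DMSO control wells; lower ratio means ABCB6 inhibition with less porphyrin fluorescence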
FXN GAA850 act – FXN promoter activators, primary screen, cell-based, luciferase luminescence, HEK293 lucGAA850; AID 540364, 2011; activation, % at 6 µM; HEK293 lucGAA850 FXN promoter luciferase reporter, 24 h; percent of 10 µM SAHA response; 360,000 tested, 0.56% active;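 active = activation above the average of all compounds screened plus 3 SD, cutoff fixed separately per campaign, cut at about 7.5% in these data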;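 note: 0% = DMSO wells and 100% = 10 µM SAHA wells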
STAT3 act – IL-6 driven STAT3 reporter potentiators, primary screen, U3A cells, luciferase, luminescence, MLSCN library | IL-6 STAT3-luciferase reporter; 100% = signal with IL-6 EC80 alone | activation (% of control), % at 5.6 µM | 190,000 tested, 0.91% active | AID 871, 2007;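 active = activation above the screen-wide mean of compound activation plus 3 SD, cut at about 130% in these data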;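 note: 0% = background luminescence of wells with medium and substrate only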
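Material: human STAT1-deficient U3A cells with stable STAT3-luciferase reporter / Probe or stimulus: IL-6 stimulus at 33 ng/mL final / Schedule: 1 h compound pre-exposure, 6 h IL-6 stimulation, 37 °C / Technique: luminescence / Read-out basis: percent of IL-6-only median luminescence / Control set: IL-6-only high control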
AHR act – AHR activators, primary screen, cell-based, luminescence, luciferase reporter, human. AHR-responsive luciferase reporter cells. activation, % at 5 µM. 320,000 tested, 2.5% active. AID 2796, 2010; in the data active = activation above about 47%;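 note: 0% = vehicle wells and 100% = reference agonist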
Numbers without * were called inactive; ? = inconclusive; · = not tested or not shown.

SMILES	ABCB6 inh MLPCN	FXN GAA850 act	STAT3 act	AHR act
Cc1ccc(N=Nc2c(C)[nH]n(C(N)=S)c2=O)cc1C	94.0	3.1	120.3	51.0*
CC1=C(SCc2ccccc2)C(=O)c2ccccc2C1=O	115.0	0.4	·	·
Clc1nnc(NN=C2CCCC2)c2ccccc12	110.0	4.9	125.9	51.5*
Clc1ccc(Cl)c(-c2nn3c(COc4ccccc4)nnc3s2)c1	91.0	0.2	109.5	8.3
O=C(c1ccc(Cl)cc1)N1CCN(c2ccc(F)cc2)CC1	99.0	2.9	89.1	57.9*
CC1Cc2cc(S(=O)(=O)CCC(=O)NCc3ccco3)ccc2N1C(=O)C1CC1 (stereo not given)	104.0	-2.5	·	-2.2
CCN(CC)C(=O)COc1ccc2oc(C)c(C(=O)OC(C)C)c2c1	97.0	0.0	101.4	66.6*
COc1cccc(C(=O)NC(=S)NCc2ccco2)c1	165.0	4.7	101.3	28.7
O=C(CSc1nc2ccccc2[nH]1)c1ccc(Cl)s1	99.0	3.4	93.6	-3.0
CC1CC1c1ccc(/C=C(\C#N)C(=O)Nc2cc(Cl)ccc2Cl)o1 (stereo not given)	102.0	-0.2	97.9	60.1*
CC(C)n1cc(/C=N/NC(=O)COc2cccc3cccnc23)c2ccccc21	96.0	2.7	101.1	45.5
Cc1cc(-c2ccccc2)nc(N/N=C/c2ccccc2F)n1	91.0	4.2	·	67.9*
CC(C)c1ccc(NC(=S)NNC(=O)C2CC2)cc1	104.0	0.9	100.5	5.7
Cn1c(CNc2ccc(Cl)cc2)nnc1SCC#N	96.0	1.9	100.1	59.0*
CCCc1cc2c(=O)c(-c3ccccn3)c(C)oc2cc1O	100.0	0.2	116.1	65.0*
COc1ccc(CC(=O)Nc2ccc(-c3cn4ccc(C)cc4n3)cc2)cc1	112.0	0.2	79.4	-0.4
CC1(Oc2cccc(C#N)c2)CCN(Cc2ccccc2OC(F)F)C1 (stereo not given)	92.0	0.1	·	·
CC(O)(c1cccc(F)c1)c1nc(-c2ccc(S(C)(=O)=O)cc2)cs1 (stereo not given)	?	1.5	·	·
C(=N\Nc1nc(-c2ccccc2)cs1)/c1cccnc1	94.0	1.4	94.8	44.2
Cc1nnc(N2C(=O)c3cccc4cccc(c34)C2=O)s1	98.0	4.2	96.9	68.0*
CCOc1ccccc1N/C(=C(/C(Cl)=C(Cl)Cl)[N+](=O)[O-])n1cncn1	107.0	0.4	106.7	54.1*
Cc1ccc2c(c1)sc(=NC(=O)c1cccs1)n2C	92.0	-4.9	31.7	55.9*
COc1ccc(NC(=O)/C(Cl)=C(/Cl)S(=O)(=O)Cc2ccccc2)cn1	60.0*	-13.9	108.8	·
NC(=O)C1CCN(C(=O)C2c3ccccc3C(=O)N3CCc4ccccc4C23)CC1 (stereo not given)	101.0	0.5	118.3	60.9*
COc1ccc2oc(=O)c(-c3nc4ccccc4o3)cc2c1	92.0	6.3	100.1	21.8
SMILES	ABCB6 inh MLPCN	FXN GAA850 act	STAT3 act	AHR act
Cc1cccc(C(=O)Nc2sc(C)c(-c3ccccc3)c2C#N)c1	95.0	6.6	93.9	50.0*
COC(=O)c1[nH]c2ccc(C)cc2c1NC(=O)CN1CCN(c2ccccc2)CC1	93.0	-3.1	72.8	19.4
O=[N+]([O-])c1ccccc1N/N=C/c1ccc2c(c1)OCO2	101.0	5.5	108.4	·
Cn1c(=O)c2c(SCc3cccnc3)nc(CC(C)(C)C)nc2n(C)c1=O	102.0	0.1	103.7	2.0
O=C(O)c1cnc(-c2ccccc2)nc1Sc1ccccc1Cl	92.0	-2.1	134.6*	7.5
COc1ccc(C(=O)Nc2nnc(-c3ccccc3)s2)cc1	96.0	3.2	·	·
Cc1cccc(NC(=O)c2cnc3sccn3c2=O)c1	98.0	2.5	·	67.7*
Cc1ccc(S(=O)(=O)N2CC3(O)CN(C(=O)OC(C)C)N(C(=O)OC(C)C)CC3(OC(=O)NCc3ccccc3F)C2)cc1 (stereo not given)	101.0	-6.5	·	·
Cc1cc(=O)n2nc(N3CCC(C(=O)NCc4ccccc4F)CC3)sc2n1	101.0	0.0	·	2.1
O=C(CNC(=O)c1ccccc1)OCc1nc2ccccc2s1	103.0	3.2	135.9*	18.7
O=C(NCc1ccccc1Cl)c1ccncc1	99.0	0.0	·	1.3
